Measurements taken from ChEMBL document CHEMBL1151705, “Novel azalides derived from 16-membered macrolides. Part II: Isolation of the linear 9-formylcarboxylic acid and its sequential macrocyclization with an amino alcohol or an azidoamine” (2008).
≈ marks a conversion by molar mass, not a printed value.

Experiments:
Format in all cases: functional
Streptococcus pneumoniae [1] = assay: Antimicrobial activity against drug-susceptible Streptococcus pneumoniae 2 after 20 hrs by agar dilution method
Procedure, shortened: (§1)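 Streptococci, H. influenzae and M. catarrhalis were precultured on blood agar plates. Suspensions of about 10⁶ CFU/ml were inoculated onto sensitivity disk agar supplemented with 5% horse blood and incubated at 37 °C for 20 h. MIC was read as the lowest drug concentration with no visible growth.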

Streptococcus pneumoniae [2] = assay: Antimicrobial activity against Streptococcus pneumoniae 9 expressing mefA after 20 hrs by agar dilution method; procedure, shortened: as §1
Haemophilus influenzae [3] = assay: Antimicrobial activity against drug-susceptible Haemophilus influenzae 2 after 20 hrs by agar dilution method; procedure, shortened: as §1
Staphylococcus aureus [4] = assay: Antimicrobial activity against drug-susceptible Staphylococcus aureus 3 after 20 hrs by agar dilution method
Procedure, shortened: (§2)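 Agar dilution MIC. S. aureus seed culture was grown in sensitivity test broth. Cell suspension (about 10⁶ CFU/ml) was inoculated onto sensitivity disk agar with 5% horse blood and incubated at 37 °C for 20 h. MIC was the lowest drug concentration that prevented visible growth.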

Streptococcus pneumoniae [5] = assay: Antimicrobial activity against Streptococcus pneumoniae 6 constitutively expressing ermB after 20 hrs by agar dilution method; conditions: Streptococcus pneumoniae, 20 h; read-out: MIC; procedure, shortened: as §1
Haemophilus influenzae [6] = assay: Antimicrobial activity against drug-susceptible Haemophilus influenzae 4 after 20 hrs by agar dilution method; procedure, shortened: as §1
Haemophilus influenzae [7] = assay: Antimicrobial activity against drug-susceptible Haemophilus influenzae 1 after 20 hrs by agar dilution method; procedure, shortened: as §1
Streptococcus pyogenes [8] = assay: Antimicrobial activity against Streptococcus pyogenes 2 constitutively expressing ermB after 20 hrs by agar dilution method; procedure, shortened: as §1
Haemophilus influenzae [9] = assay: Antimicrobial activity against drug-susceptible Haemophilus influenzae 3 after 20 hrs by agar dilution method; procedure, shortened: as §1
Streptococcus pneumoniae [10] = assay: Antimicrobial activity against Streptococcus pneumoniae 7 expressing inducible ermB after 20 hrs by agar dilution method; procedure, shortened: as §1
Moraxella catarrhalis [11] = assay: Antimicrobial activity against drug-susceptible Moraxella catarrhalis 1 after 20 hrs by agar dilution method; procedure, shortened: as §1
Staphylococcus aureus [12] = assay: Antimicrobial activity against drug-susceptible Staphylococcus aureus 209P JC-1 after 20 hrs by agar dilution method; procedure, shortened: as §2
Streptococcus pneumoniae [13] = assay: Antimicrobial activity against Streptococcus pneumoniae 4 constitutively expressing ermB after 20 hrs by agar dilution method; conditions: Streptococcus pneumoniae, 20 h; read-out: MIC; procedure, shortened: as §1
Staphylococcus aureus [14] = assay: Antimicrobial activity against Staphylococcus aureus 4 constitutively expressing ermA after 20 hrs by agar dilution method; procedure, shortened: as §2
Staphylococcus aureus [15] = assay: Antimicrobial activity against Staphylococcus aureus 5 expressing inducible ermB after 20 hrs by agar dilution method; procedure, shortened: as §2
Moraxella catarrhalis [16] = assay: Antimicrobial activity against drug-susceptible Moraxella catarrhalis 2 after 20 hrs by agar dilution method; procedure, shortened: as §1
Streptococcus pneumoniae [17] = assay: Antimicrobial activity against drug-susceptible Streptococcus pneumoniae 3 after 20 hrs by agar dilution method; procedure, shortened: as §1
Streptococcus pneumoniae [18] = assay: Antimicrobial activity against Streptococcus pneumoniae 10 expressing mefA after 20 hrs by agar dilution method; procedure, shortened: as §1
Streptococcus pneumoniae [19] = assay: Antimicrobial activity against Streptococcus pneumoniae 8 expressing inducible ermB after 20 hrs by agar dilution method; procedure, shortened: as §1
Streptococcus pneumoniae [20] = assay: Antimicrobial activity against drug-susceptible Streptococcus pneumoniae DP1 Type1 after 20 hrs by agar dilution method; procedure, shortened: as §1
Staphylococcus aureus [21] = assay: Antimicrobial activity against drug-susceptible Staphylococcus aureus 2 after 20 hrs by agar dilution method; procedure, shortened: as §2
Streptococcus pneumoniae [22] = assay: Antimicrobial activity against Streptococcus pneumoniae 5 constitutively expressing ermB/mefA after 20 hrs by agar dilution method; conditions: Streptococcus pneumoniae, 20 h; read-out: MIC; procedure, shortened: as §1
Streptococcus pyogenes [23] = assay: Antimicrobial activity against Streptococcus pyogenes 3 expressing mefA after 20 hrs by agar dilution method; procedure, shortened: as §1
Staphylococcus aureus [24] = assay: Antimicrobial activity against Staphylococcus aureus 6 expressing inducible ermB after 20 hrs by agar dilution method; procedure, shortened: as §2
Streptococcus pyogenes [25] = assay: Antimicrobial activity against drug-susceptible Streptococcus pyogenes 1 after 20 hrs by agar dilution method; procedure, shortened: as §1
[26] = Streptococcus pneumoniae, 20 h, read-out: MIC
[27] = Haemophilus influenzae, 20 h, read-out: MIC
[28] = Staphylococcus aureus, 20 h, read-out: MIC
[29] = Moraxella catarrhalis, 20 h, read-out: MIC
[30] = Staphylococcus aureus, 209P, 20 h, read-out: MIC
[31] = Streptococcus pyogenes, 20 h, read-out: MIC

MIC (Streptococcus pneumoniae [1]; [26])	MIC (Streptococcus pneumoniae [2]; [26])	MIC (Staphylococcus aureus [4]; [28])	MIC (Streptococcus pneumoniae [5])	MIC (Haemophilus influenzae [6]; [27])	MIC (Haemophilus influenzae [7]; [27])	MIC (Streptococcus pyogenes [8])	MIC (Haemophilus influenzae [9]; [27])	MIC (Streptococcus pneumoniae [10]; [26])	MIC (Moraxella catarrhalis [11]; [29])	MIC (Staphylococcus aureus [12]; [30])	MIC (Streptococcus pneumoniae [13])	MIC (Staphylococcus aureus [14])	MIC (Staphylococcus aureus [15]; [28])	MIC (Moraxella catarrhalis [16]; [29])	MIC (Streptococcus pneumoniae [17]; [26])	MIC (Streptococcus pneumoniae [18]; [26])	MIC (Streptococcus pneumoniae [19]; [26])	MIC (Streptococcus pneumoniae [20]; [26])	MIC (Staphylococcus aureus [21]; [28])	Compound	also measured
0.06 µg/mL (≈ 0.0609 µM)	0.13 µg/mL (≈ 0.132 µM)	0.5 µg/mL (≈ 0.507 µM)	32 µg/mL (≈ 32.5 µM)	16 µg/mL (≈ 16.2 µM)	32 µg/mL (≈ 32.5 µM)	32 µg/mL (≈ 32.5 µM)	16 µg/mL (≈ 16.2 µM)	8 µg/mL (≈ 8.12 µM)	2 µg/mL (≈ 2.03 µM)	0.5 µg/mL (≈ 0.507 µM)	32 µg/mL (≈ 32.5 µM)	64 µg/mL (≈ 65 µM)	0.5 µg/mL (≈ 0.507 µM)	2 µg/mL (≈ 2.03 µM)	0.13 µg/mL (≈ 0.132 µM)	0.13 µg/mL (≈ 0.132 µM)	8 µg/mL (≈ 8.12 µM)	0.06 µg/mL (≈ 0.0609 µM)	2 µg/mL (≈ 2.03 µM)	CCOC(=O)[C@H]1[C@H](C)O[C@@H](O[C@H]2[C@H](N(C)C)[C@@H](O)[C@H](O[C@H]3[C@@H](CC=O)C[C@@H](C)[C@@H](O)CN(C)CCC[C@H](C/C=C/c4ccc5ccccc5c4)OC(=O)C[C@@H](OC(=O)CC)[C@@H]3OC)O[C@@H]2C)C[C@@]1(C)O	MIC (Haemophilus influenzae [3]; [27]): 8 µg/mL (≈ 8.12 µM); MIC (Streptococcus pneumoniae [22]): 32 µg/mL (≈ 32.5 µM); MIC (Streptococcus pyogenes [23]; [31]): 1 µg/mL (≈ 1.01 µM); MIC (Staphylococcus aureus [24]): 1 µg/mL (≈ 1.01 µM); MIC (Streptococcus pyogenes [25]; [31]): 0.25 µg/mL (≈ 0.254 µM)
0.06 µg/mL (≈ 0.0642 µM)	0.06 µg/mL (≈ 0.0642 µM)	0.25 µg/mL (≈ 0.267 µM)	> 128 µg/mL	8 µg/mL (≈ 8.55 µM)	64 µg/mL (≈ 68.4 µM)	> 128 µg/mL	16 µg/mL (≈ 17.1 µM)	2 µg/mL (≈ 2.14 µM)	1 µg/mL (≈ 1.07 µM)	0.5 µg/mL (≈ 0.535 µM)	128 µg/mL (≈ 137 µM)	> 128 µg/mL	0.25 µg/mL (≈ 0.267 µM)	1 µg/mL (≈ 1.07 µM)	0.06 µg/mL (≈ 0.0642 µM)	0.06 µg/mL (≈ 0.0642 µM)	4 µg/mL (≈ 4.28 µM)	0.03 µg/mL (≈ 0.0321 µM)	1 µg/mL (≈ 1.07 µM)	CCOC(=O)[C@H]1[C@H](C)O[C@@H](O[C@H]2[C@H](N(C)C)[C@@H](O)[C@H](O[C@H]3[C@@H](CC=O)C[C@@H](C)[C@@H](O)CN(C)CCC[C@H](C/C=C/c4ccccc4)OC(=O)C[C@@H](OC(=O)CC)[C@@H]3OC)O[C@@H]2C)C[C@@]1(C)O	MIC (Haemophilus influenzae [3]; [27]): 8 µg/mL (≈ 8.55 µM); MIC (Streptococcus pneumoniae [22]): > 128 µg/mL; MIC (Streptococcus pyogenes [23]; [31]): 0.5 µg/mL (≈ 0.535 µM); MIC (Staphylococcus aureus [24]): 0.5 µg/mL (≈ 0.535 µM); MIC (Streptococcus pyogenes [25]; [31]): 0.13 µg/mL (≈ 0.139 µM)
0.03 µg/mL (≈ 0.0304 µM)	0.03 µg/mL (≈ 0.0304 µM)	0.25 µg/mL (≈ 0.253 µM)	> 128 µg/mL	8 µg/mL (≈ 8.1 µM)	32 µg/mL (≈ 32.4 µM)	> 128 µg/mL	8 µg/mL (≈ 8.1 µM)	16 µg/mL (≈ 16.2 µM)	1 µg/mL (≈ 1.01 µM)	0.25 µg/mL (≈ 0.253 µM)	> 128 µg/mL	> 128 µg/mL	0.25 µg/mL (≈ 0.253 µM)	1 µg/mL (≈ 1.01 µM)	0.03 µg/mL (≈ 0.0304 µM)	0.03 µg/mL (≈ 0.0304 µM)	16 µg/mL (≈ 16.2 µM)	0.015 µg/mL (≈ 0.0152 µM)	0.5 µg/mL (≈ 0.506 µM)	CCOC(=O)[C@H]1[C@H](C)O[C@@H](O[C@H]2[C@H](N(C)C)[C@@H](O)[C@H](O[C@H]3[C@@H](CC=O)C[C@@H](C)[C@@H](O)CN(C)CC(CCCc4ccnc5ccccc45)CCOC(=O)C[C@@H](OC(=O)CC)[C@@H]3OC)O[C@@H]2C)C[C@@]1(C)O (stereo in doubt; form 1)	MIC (Streptococcus pneumoniae [22]): > 128 µg/mL; MIC (Streptococcus pyogenes [23]; [31]): 0.25 µg/mL (≈ 0.253 µM); MIC (Staphylococcus aureus [24]): 0.5 µg/mL (≈ 0.506 µM); MIC (Streptococcus pyogenes [25]; [31]): 0.06 µg/mL (≈ 0.0607 µM)
																				CCOC(=O)[C@H]1[C@H](C)O[C@@H](O[C@H]2[C@H](N(C)C)[C@@H](O)[C@H](O[C@H]3[C@@H](CC=O)C[C@@H](C)[C@@H](O)CN(C)CCC(C/C=C/c4cnc5ccccc5c4)NC(=O)C[C@@H](OC(=O)CC)[C@@H]3OC)O[C@@H]2C)C[C@@]1(C)O (stereo in doubt; form 2)	MIC (Streptococcus pneumoniae [1]): 0.25 µg/mL (≈ 0.257 µM); MIC (Streptococcus pneumoniae [2]): 0.5 µg/mL (≈ 0.515 µM); MIC (Haemophilus influenzae [3]): 4 µg/mL (≈ 4.12 µM); MIC (Staphylococcus aureus [4]): 0.5 µg/mL (≈ 0.515 µM); MIC (Haemophilus influenzae [6]): 32 µg/mL (≈ 32.9 µM); MIC (Haemophilus influenzae [7]): 64 µg/mL (≈ 65.9 µM); MIC (Haemophilus influenzae [9]): 16 µg/mL (≈ 16.5 µM); MIC (Streptococcus pneumoniae [10]): >128 µg/mL; MIC (Moraxella catarrhalis [11]): 8 µg/mL (≈ 8.24 µM); MIC (Staphylococcus aureus [12]): 1 µg/mL (≈ 1.03 µM); MIC (Staphylococcus aureus [15]): 1 µg/mL (≈ 1.03 µM); MIC (Moraxella catarrhalis [16]): 4 µg/mL (≈ 4.12 µM); MIC (Streptococcus pneumoniae [17]): 0.25 µg/mL (≈ 0.257 µM); MIC (Streptococcus pneumoniae [18]): 0.25 µg/mL (≈ 0.257 µM); MIC (Streptococcus pneumoniae [19]): >128 µg/mL; MIC (Streptococcus pneumoniae [20]): 0.13 µg/mL (≈ 0.134 µM); MIC (Staphylococcus aureus [21]): 2 µg/mL (≈ 2.06 µM); MIC (Streptococcus pyogenes [23]): 4 µg/mL (≈ 4.12 µM); MIC (Streptococcus pyogenes [25]): 0.5 µg/mL (≈ 0.515 µM)
